Test results reported in ChEMBL document CHEMBL4622835, “A novel potent metal-binding NDM-1 inhibitor was identified by fragment virtual, SPR and NMR screening” (Bioorg Med Chem, 2020).

Experiments:
[1] = Inhibition of bacteria NMD-1
Klebsiella pneumoniae = test: Synergistic antibacterial activity against Klebsiella pneumoniae ATCC BAA-2470 cells expressing NDM-1 incubated for 20 to 24 hrs presence of meropenem by broth dilution method (Rvb >64 ug/ml); format: functional
Procedure, shortened: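 Broth microdilution in Mueller-Hinton broth, final inoculum about 5 × 10^5 CFU/mL. Test compound fixed at 100 µg/mL final (from 20 mg/mL DMSO stock). Meropenem in two-fold dilutions, 64 to 0.0625 µg/mL final. Plates held 20–24 h at 37 °C. MIC is the lowest meropenem concentration with no visible growth.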

[2] = Binding affinity to recombinant bacteria NDM-1 (I31 to K268 residues)expressed in Escherichia coli BL21 (DE3) cells by SPR assay
Procedure, shortened: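 Tag-free NDM-1 at 50 µg/ml in pH 5.0 sodium acetate, amine-coupled to a CM7 chip (>8,000 RU). Biacore T200, 25 °C, 30 µL/min. Running buffer 10 mM Hepes pH 7.5, 150 mM NaCl, 100 µM ZnCl2, 2% DMSO (EDTA-2Na run without DMSO). Eight two-fold dilutions per compound. KD from a steady-state 1:1 fit, at least three runs.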

[3] = Inhibition of recombinant bacteria NDM-1 (I31 to K268 residues) expressed in Escherichia coli BL21 (DE3) cells incubated for 20 mins using meropenem as substrate
Procedure, shortened: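 NDM-1 (12 nM) preincubated with inhibitor for 20 min at room temperature, then meropenem (100 µM) added. Final buffer 50 mM hepes pH 7.24 with 2% DMSO. Absorbance read at 300 nm at 30 °C. Duplicate wells, three repeats. IC50 taken from percent loss of activity against inhibitor concentration; L-captopril as positive control.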

[4] = Binding affinity to recombinant bacteria 15N labeled His-6-tagged NDM-1 (36 to 270 residues) expressed in Escherichia coli BL21 (DE3) cells by NMR analysis
Procedure, shortened: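 15N-labelled NDM-1 (0.11 mM or 0.165 mM) in 50 mM HEPES, 200 mM NaCl, pH 7.5, titrated with inhibitor from DMSO stock (20 mM or 50 mM). 1H-15N HSQC spectra recorded at 800 MHz, 298 K and 293 K. NDM-1:inhibitor mole ratios ran 1:0 to 1:15. Both di-Zn and apo (EDTA-stripped) forms were used; after the apo titrations, 2 equiv Zn2+ added.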

Row | SMILES | IC50 [1] | MIC (Klebsiella pneumoniae) | Kd [2] | IC50 [3] | Kd [4]
1 | O=C(O)[C@@H]1CS[C@H]2CS[C@H](CS)N21 | 23 µM |  |  |  | 
2 | C/C(=N\Nc1cccnc1)C(=O)O.Cl |  | > 64 µg/mL | > 1000 µM |  | 
3 | CCC/C(=N\Nc1cccnc1)C(=O)O.Cl |  | > 64 µg/mL | 703 µM |  | 
4 | C/C(=N\Nc1cccc2cccnc12)C(=O)O.Cl |  | > 64 µg/mL | 219 to 290 µM | 124 µM | 620 µM
5 | O=C([O-])CN(CCN(CC(=O)[O-])CC(=O)O)CC(=O)O.[Na+].[Na+] [EDETATE DISODIUM ANHYDROUS] |  |  | > 1000 µM | 17.2 µM | 
6 | CC(C)(C)/C(=N\Nc1cccc2cccnc12)C(=O)O.Cl |  | 64 µg/mL | 435 µM | > 500 µM | 
7 | CCC/C(=N\Nc1cccc2cccnc12)C(=O)O.Cl |  | > 64 µg/mL | 221 µM | 82.3 µM | 
8 | C/C(=N\Nc1cccc2ccccc12)C(=O)O |  | > 64 µg/mL | 255 µM | 389 µM | 
9 | N[C@@H](CN[C@@H](CN[C@@H](CC(=O)O)C(=O)O)C(=O)O)C(=O)O | 7 µM |  |  |  | 
10 | CC/C(=N\Nc1cccnc1)C(=O)O.Cl |  | > 64 µg/mL | > 1000 µM |  | 
11 | O=C(O)CNC(=O)C(CS)Cc1ccccc1 (configuration not stated) [THIORPHAN] | 1.8 µM |  |  |  | 
12 | C[C@H](CS)C(=O)N1CCC[C@H]1C(=O)O [CAPTOPRIL] |  |  | 12 to 14.1 µM | 390 µM | 
13 | C[C@@H](O)[C@H]1C(=O)N2C(C(=O)O)=C(S[C@@H]3CN[C@H](C(=O)N(C)C)C3)[C@H](C)[C@H]12 [MEROPENEM] |  |  | 75 µM |  | 
14 | CC/C(=N\Nc1cccc2ccccc12)C(=O)O |  | > 64 µg/mL | 449 µM | 28.1 µM | 
15 | CC(C)(C)/C(=N\Nc1ccccc1)C(=O)O |  | > 64 µg/mL | 438 µM |  | 
16 | CC/C(=N\Nc1ccccc1)C(=O)O |  | > 64 µg/mL | 191 µM |  | 
17 | CCC/C(=N\Nc1ccccc1)C(=O)O |  | > 64 µg/mL | 188 µM |  | 
18 | C/C(=N\Nc1ccccc1)C(=O)O |  | > 64 µg/mL | 168 µM |  | 
19 | O=c1c2ccccc2[se]n1-c1ccccc1 [EBSELEN] | 0.38 µM |  |  |  | 
20 | CC(C)(C)/C(=N\Nc1cccnc1)C(=O)O.Cl |  | > 64 µg/mL | > 1000 µM |  | 
21 | NCCN[C@H]1CC[C@H](CC(=O)N[C@H]2Cc3cccc(C(=O)O)c3OB2O)CC1 | 0.01 µM |  |  |  | 
22 | CC(C)(C)/C(=N\Nc1cccc2ccccc12)C(=O)O |  | > 64 µg/mL | 307 µM | 94.6 µM | 
23 | NCc1ccc(C(=O)N[C@H]2Cc3cccc(C(=O)O)c3O[B-]2(O)O)cc1 | 0.029 µM |  |  |  | 
24 | CC/C(=N\Nc1cccc2cccnc12)C(=O)O.Cl |  | 64 µg/mL | 275 µM | 68.2 µM | 
25 | CCC/C(=N\Nc1cccc2ccccc12)C(=O)O |  | 32 µg/mL | > 1000 µM | > 500 µM | 
